Reference: publication PMC12153341 (Nucleic Acids Research, 2025)
Where “and” joins values, the source holds several entries; their conditions need not be identical. Equal entries are not always repeated. Entries after “also recorded” stand apart in the source; their conditions may differ. Values belong to the molecule of their own block, whether it stands above or below them.

Experiments:
KIF2A Nt (KIF2A1-77) = KIF2A Nt (KIF2A1-77) (Homo sapiens, UniProt O00139); format: binding; settings: 15N-labeled KIF2A1-77, molar ratios 1:0 to 1:2, DPBS pH 7.0, 10°C
Chain of KIF2A Nt (KIF2A1-77) (O00139 1-77): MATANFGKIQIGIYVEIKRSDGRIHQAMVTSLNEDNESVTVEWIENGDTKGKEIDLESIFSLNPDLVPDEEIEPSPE

KIF2C Nt (KIF2C1-79) = target: T1, KIF2C Nt (KIF2C1-79) (Homo sapiens, UniProt Q99661); format: binding; settings: 15N-labeled KIF2C1-79, molar ratios 1:0 to 1:2, DPBS pH 7.0, 10°C
T1 sequence (Q99661 1-79): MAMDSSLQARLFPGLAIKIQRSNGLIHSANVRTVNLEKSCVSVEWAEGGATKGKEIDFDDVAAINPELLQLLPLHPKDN

[1] = target: KIF2A N-terminal domain, KIF2A_(1-77) (human) (UniProt O00139); experiment: ITC
Chain of KIF2A N-terminal domain, KIF2A_(1-77) (human) (O00139 1-77): as the sequence (O00139 1-77) above

[2] = target: KIF2C N-terminal domain, KIF2C_(1-79) (human) (UniProt Q99661); experiment: ITC
[3] = test system: Opto-KIF2C foci in Flp-In T-REx 293 cells; experiment: SIM measurement of Opto-KIF2C foci area; format: cell-based; settings: mitotic cells, 5 min 488 nm light, about 0.1 μm^2 without nocodazole
[4] = test system: proteins in the vicinity of TurboID-Opto-KIF2C condensates, Flp-In T-Rex 293 cells; format: cell-based; settings: light OFF and ON conditions
Summary of the method: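 Flp-In T-REx 293 cells stably carrying TurboID-Opto-KIF2C, nocodazole-arrested, at 75% confluence, induced with 6 ng/ml doxycycline for 16 h. Biotin added while cells received 15 min of blue-light cycles (4 s light/30 s dark), or kept dark. Lysates sonicated and cleared; 1 mg protein bound to streptavidin-agarose 3 h at 4°C, stringently washed, boiled in Laemmli buffer. Detection by HRP immunoblot with ECL.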

[5] = test system: Opto-KIF2C condensates in Flp-In T-REx 293 cells; format: cell-based
Summary of the method: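 Opto-KIF2C expression induced with 1 μg/ml doxycycline for 16 h in cells plated at ~70% confluency in DMEM. Mitotic arrest used 100 ng/ml nocodazole for 16 h. Condensation induced under 488 nm LEDs at 10 mW/cm2, with 5 min of 4 s light/10 s dark cycles. Cells fixed in 4% PFA 15 min, permeabilized in 0.2% Triton 10 min, blocked in 3% BSA; primary and secondary antibodies 1 h RT each.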

[6] = test system: Opto-KIF2C condensates in Flp-In T-REx 293 cells; experiment: Opto-KIF2C foci formation; format: cell-based; settings: mitotic cells; for number of optogenetic KIF2C condensates formed upon blue light exposure: light ON
[7] = target: T2, BRCA2_(48-218) phosphorylated by PLK1 (human, UniProt P51587 48-218, phosphoserine 193, phosphothreonine 207; 15N-labelled); experiment: NMR titration
T2 sequence (looked up): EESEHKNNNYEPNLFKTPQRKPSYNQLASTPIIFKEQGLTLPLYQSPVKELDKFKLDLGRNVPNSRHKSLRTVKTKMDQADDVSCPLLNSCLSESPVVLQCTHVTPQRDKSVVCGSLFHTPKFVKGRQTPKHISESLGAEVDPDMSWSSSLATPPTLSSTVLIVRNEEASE

- binding to KIF2A Nt by NMR chemical shift analysis (KIF2A Nt (KIF2A1-77)): did not detect any binding
- binding to KIF2C Nt by NMR chemical shift analysis (KIF2C Nt (KIF2C1-79)): did not detect any binding
Molecule: BRCA2_194-214: non-phosphorylated synthetic BRCA2 peptide, residues 194-214 (WSSSLATPPTLSSTVLIVRNE)

- Kd [1]: 600 nM
- dH [1]: -15.7 kcal/mol and -18.1 kcal/mol
- Kd [2]: 480 nM and 1300 nM
- dH [2]: -19.1 kcal/mol and -12.1 kcal/mol
Molecule: BRCA2_(194-214(pT207)) peptide (from UniProt P51587 194-214)

- binding result [7]: binds
B1: KIF2C N-terminal domain, KIF2C_(1-79) (domain or fragment, human, UniProt Q99661 1-79, looked up)
chain: MAMDSSLQARLFPGLAIKIQRSNGLIHSANVRTVNLEKSCVSVEWAEGGATKGKEIDFDDVAAINPELLQLLPLHPKDN
modifications: 15N-labelled where it is the observed protein in NMR

The next lines start with the molecule.

Molecule: COC(=O)Nc1nc2ccc(C(=O)c3cccs3)cc2[nH]1 [nocodazole]
- area of the Opto-KIF2C condensates [3]: about 0.15 μm^2

Molecule: COc1cc2c(Nc3ccc(NC(=O)c4ccccc4)cc3)ncnc2cc1OCCCN1CCOCC1 [ZM447439]
- abundance of PLK1 in the vicinity of KIF2C condensates [4]: less abundant
- BRCA2-pT207 in KIF2C condensates (immunofluorescence, co-localization) ([5]; Flp-In T-Rex 293 cells): could not detect; also recorded: abolished
- PLK1 and PLK1-pT210 within Opto-KIF2C condensates (immunofluorescence) ([5]; mitotic cells, absence or presence of nocodazole): unable to detect
- formation of KIF2C condensates formed without light ([6]; light OFF): completely abolished
- number of optogenetic KIF2C condensates formed upon blue light exposure ([6]; Noc (+)): did not change
- number of optogenetic KIF2C condensates formed upon blue light exposure ([6]; Noc (-)): mildly decreased
